Results on one compound are retold here after ChEMBL document CHEMBL4477178, “Biflorin, Isolated from the Flower Buds of Syzygium aromaticum L., Suppresses LPS-Induced Inflammatory Mediators via STAT1 Inactivation in Macrophages and Protects Mice from Endotoxin Shock” (J Nat Prod, 2016).

As usually defined, the inhibition is the share of the control response that was lost under treatment. A word on the inhibition in vivo: it is the relative decrease from the control value, in per cent.

Activity calls are given as the source filed them. The calls are words filed in the database; no cut-off is given here.

The subject of experiment [1] is RAW264.7. Description: Antiinflammatory activity in mouse RAW264.7 cells assessed as inhibition of LPS-induced IL-6 production at 60 uM preincubated for 1 hr followed by LPS challenge for 24 hrs by ELISA method. In kind it is functional. The essentials:
(§1)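 RAW 264.7 cells in DMEM with 10% FBS, plated at 2 × 10^5 cells/mL and incubated overnight. Pretreated with compound (15, 30 or 60 μM) for 1 h, then LPS 10 ng/mL for 24 h. PGE2 measured by competitive colorimetric ELISA, TNF-α and IL-6 by ELISA, in diluted medium. NS-398 3 μM as positive control for PGE2. Mean ± SD, three independent experiments; IC50 given for PGE2.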
On the technique in general: In an ELISA, binding on a coated surface is turned into a signal by an enzyme label.

Experiment [2] relates to RAW264.7. Description: Antiinflammatory activity in mouse RAW264.7 cell lysate assessed as inhibition of LPS-induced iNOS expression preincubated for 1 hr followed by LPS challenge for 24 hrs by Western blot analysis. In kind it is functional, cell-based. The essentials:
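RAW 264.7 (DMEM, 10% FBS, 37 °C, 5% CO2) pretreated 1 h at 15, 30 or 60 μM, then LPS 10 ng/mL for 24 h. Lysates run on 10–12% SDS-PAGE, blotted to PVDF, probed with iNOS or COX-2 antibody (1:1000, overnight 4 °C), HRP secondary, ECL; densitometry vs β-actin. Mean ± SD of three independent experiments.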

Experiment [3] relates to Rattus norvegicus. Description: Antiinflammatory activity in Sprague-Dawley rat assessed as reduction in carrageenan induced paw edema at 10 mg/kg, ip administered 1 hr before carrageenan challenge measured at 3 hrs post challenge relative to control. In kind it is functional. The essentials: (§2)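 SD rats given compound i.p. (5, 10 or 15 mg/kg) 1 h before subplantar injection of 1% carrageenan in saline (0.1 mL) into the right hind paw. Paw volume measured by plethysmometer at 1, 3 and 5 h. Edema compared with the carrageenan-only group; seven rats per group.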
(In general: In the carrageenan paw model, swelling and tenderness develop within hours.)

Experiment [4] relates to Rattus norvegicus. Description: Antiinflammatory activity in Sprague-Dawley rat assessed as reduction in carrageenan induced paw edema at 5 mg/kg, ip administered 1 hr before carrageenan challenge measured at 3 hrs post challenge relative to control. In kind it is functional. The essentials:
as §2

Experiment [5] has as its system RAW264.7. Description: Antiinflammatory activity in mouse RAW264.7 cells assessed as inhibition of LPS-induced TNF-alpha production at 60 uM preincubated for 1 hr followed by LPS challenge for 24 hrs by ELISA method. In kind it is functional. The essentials:
as §1

The subject of experiment [6] is Rattus norvegicus. The experiment can be described thus: Antiinflammatory activity in Sprague-Dawley rat assessed as inhibition of croton oil-induced ear edema at 10 mg/kg, ip administered 1 hr before croton oil challenge measured after 3 hrs by hematoxylin and eosin staining based assay. In kind it is functional, organism-based. In outline:
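SD male rats dosed i.p. (10 mg/kg) 1 h before topical croton oil (5% in acetone) on inner right ear; left ear got acetone only. At 3 h rats sacrificed, 6 mm ear punches taken, fixed in 4% paraformaldehyde overnight, paraffin-embedded, H&E-stained for edema and inflammatory cell infiltrate; seven animals per group.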

As for `Cc1cc(=O)c2c(O)c([C@@H]3O[C@H](CO)[C@@H](O)[C@H](O)[C@H]3O)c(O)cc2o1` [BIFLORIN], the inhibition at 60 µM in the experiment with RAW264.7 [1] is 51.3%; in the experiment on RAW264.7 [5], 75%. In the experiment on RAW264.7 [2], the inhibition result was “Dose-dependent effect”. Further, in the experiment with Rattus norvegicus [3], the inhibition in vivo at 10 mg/kg stood at 48%. In addition, the inhibition in vivo at 5 mg/kg in the experiment on Rattus norvegicus [4] is 26%. Besides, the inhibition entry with Rattus norvegicus [6] was “Active”.
